Converted amounts (≈) assume the structure as drawn. The source made the active and inactive calls. The rule behind the calls is not given here.
What was measured:
Candida albicans [1] = experiment: Antifungal activity against Candida albicans SC5314 after 24 hrs; format: functional
In short: (§1)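 Overnight YPD cultures diluted in PBS (1/200 for C. albicans, 1/400 for C. glabrata). Cells treated with compound, or 2.5% DMSO as solvent control, for 24 h at 37 °C. CFUs then counted; MFC is the concentration giving 99% killing of the inoculum.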

[2] = Half life in human plasma; format: ADME, cell-free
Candida albicans [3] = experiment: Antifungal activity against Candida albicans SC5314 infected in BALB/c mouse assessed as reduction in reduction in fungal load in kidney at 10 mg/kg/day, ip for 5 days relative to vehicle-treated control; format: functional, organism-based
In short: (§2)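 BALB/c mice given cyclophosphamide 100 mg/kg at 4 days and 24 h before infection and at 3 days after. Infected IV with 2×10^3 SC5314 cells in saline. Dosed IP daily for 5 days from 16 h post-infection, in DMSO/0.5% methylcellulose (5/95). Organs taken on day 7, homogenized and plated on BHI agar (18 h, 37 °C). CFU/g compared with vehicle.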

Nakaseomyces glabratus = experiment: Antifungal activity against Candida glabrata BG2 after 24 hrs; format: functional; in short: as §1
Aspergillus fumigatus = experiment: Antifungal activity against Aspergillus fumigatus CBS 117202 after 24 hrs by two-fold dilution method; format: functional; settings: CBS 117202, 24 h
In short: (§3)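 Spores at 2×10^4 spores/mL in potato dextrose broth, incubated with a 2-fold compound dilution series for 24 h at 25 °C. Growth read by microspectrophotometry of the liquid cultures. MIC taken as the lowest concentration inhibiting fungal growth.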

[4] = Half life in mouse plasma; format: ADME, cell-free
Aspergillus flavus = experiment: Antifungal activity against Aspergillus flavus CBS111.45 after 24 hrs by two-fold dilution method; format: functional; settings: CBS111.45, 24 h; in short: as §3
[5] = test system: Trichophyton mentagrophytes; experiment: Fungicidal activity against Trichophyton mentagrophytes B70554; format: functional, organism-based
In short: (§4)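 Inoculum of 10^3 CFU in RPMI-MOPS added to prediluted compound, highest concentration 64 µM. Growth read by resazurin fluorescence (ex 550, em 590 nm). IC50 is 50% growth inhibition versus untreated controls. Three independent replicates.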

Trichophyton rubrum = experiment: Fungicidal activity against Trichophyton rubrum B68183; format: functional, organism-based; in short: as §4
Microsporum canis = experiment: Fungicidal activity against Microsporum canis B68128; format: functional; in short: as §4
Sporothrix schenckii = experiment: Fungicidal activity against Sporothrix schenckii B62482; format: functional, organism-based; in short: as §4
[6] = Cytotoxicity against human MRC5 SV2 cells after 72 hrs by fluorescence assay; format: cell-based
In short: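 MRC-5 SV2 cells (10^4/well) grown in MEM with L-glutamine, NaHCO3 and 5% FCS. Incubated with compound 72 h at 37 °C, 5% CO2, then resazurin added for 24 h. Fluorescence read at ex 530, em 590 nm.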

Candida albicans [7] = experiment: Fungicidal activity against CA2 high-persister Candida albicans clinical isolate; format: functional
[8] = Kinetic solubility of the compound at pH 7.4; format: physicochemical; settings: buffer, read-out: Kinetic_solubility
[9] = Apparent permeability from apical to basolateral side in human Caco2 cells; format: ADME, cell-based; settings: Caco-2
[10] = Apparent permeability from basolateral to apical side in human Caco2 cells; format: ADME, cell-based; settings: Caco-2
[11] = Plasma protein binding in human; format: ADME, cell-free; settings: read-out: PPB (converted)
[12] = Half life in simulated gastric fluid at pH 1.2; format: ADME
In short: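 Stability in simulated gastric fluid containing 800000 Units/L pepsin at pH 1.2; half-life reported.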

[13] = Half life in simulated intestinal fluid […]; format: ADME
[14] = Half life in human liver microsomes; format: ADME
[15] = Half life in mouse liver microsomes; format: ADME
hERG (KCNH2) = hERG (KCNH2) (Homo sapiens, UniProt Q12809); experiment: Inhibition of human ERG channel at 10 uM
hERG (KCNH2), sequence (Q12809 whole entry): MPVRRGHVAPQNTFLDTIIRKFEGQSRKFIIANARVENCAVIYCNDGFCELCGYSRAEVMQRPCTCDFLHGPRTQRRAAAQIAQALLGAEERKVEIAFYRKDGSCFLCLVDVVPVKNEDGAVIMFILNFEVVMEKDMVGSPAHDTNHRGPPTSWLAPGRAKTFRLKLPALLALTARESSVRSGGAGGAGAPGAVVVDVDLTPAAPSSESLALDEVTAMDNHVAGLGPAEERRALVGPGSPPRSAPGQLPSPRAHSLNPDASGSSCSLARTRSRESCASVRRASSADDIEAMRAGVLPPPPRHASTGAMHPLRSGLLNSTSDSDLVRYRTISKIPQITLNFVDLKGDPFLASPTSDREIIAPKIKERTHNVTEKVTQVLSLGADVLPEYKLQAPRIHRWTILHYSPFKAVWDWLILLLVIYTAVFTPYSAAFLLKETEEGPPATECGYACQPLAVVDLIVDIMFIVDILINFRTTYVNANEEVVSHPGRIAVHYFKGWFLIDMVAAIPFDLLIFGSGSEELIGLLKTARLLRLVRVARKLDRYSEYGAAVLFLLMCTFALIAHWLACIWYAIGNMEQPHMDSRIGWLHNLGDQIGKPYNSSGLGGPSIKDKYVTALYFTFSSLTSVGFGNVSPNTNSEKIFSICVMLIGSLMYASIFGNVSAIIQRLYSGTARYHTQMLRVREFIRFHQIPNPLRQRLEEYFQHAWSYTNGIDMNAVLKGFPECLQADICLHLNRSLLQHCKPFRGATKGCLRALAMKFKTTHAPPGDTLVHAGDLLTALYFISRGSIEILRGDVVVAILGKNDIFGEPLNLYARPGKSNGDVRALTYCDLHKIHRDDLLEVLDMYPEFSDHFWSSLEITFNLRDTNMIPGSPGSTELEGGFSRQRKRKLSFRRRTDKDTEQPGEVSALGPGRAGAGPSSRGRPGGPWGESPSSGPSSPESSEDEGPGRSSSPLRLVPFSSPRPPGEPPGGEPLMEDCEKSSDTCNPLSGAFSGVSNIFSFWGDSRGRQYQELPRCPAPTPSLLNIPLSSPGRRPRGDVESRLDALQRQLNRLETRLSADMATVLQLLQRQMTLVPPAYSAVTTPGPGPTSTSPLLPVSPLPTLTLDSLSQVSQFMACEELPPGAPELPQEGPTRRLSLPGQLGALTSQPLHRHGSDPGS

Candida albicans [16] = experiment: Antifungal activity against Candida albicans SC5314 infected in BALB/c mouse assessed as reduction in reduction in fungal load in spleen at 10 mg/kg/day, ip for 5 days relative to vehicle-treated control; format: functional, organism-based; in short: as §2
Candida albicans [17] = experiment: Antifungal activity against Candida albicans SC5314 infected in BALB/c mouse assessed as reduction in reduction in fungal load in liver at 10 mg/kg/day, ip for 5 days relative to vehicle-treated control; format: functional, organism-based; in short: as §2
Saccharomyces cerevisiae [18] = experiment: Antifungal activity against Saccharomyces cerevisiae BY4741 at 12.5 to 50 ug/ml after 24 hrs by Omnilog plate reader analysis; format: functional, organism-based
In short: (§5)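 S. cerevisiae BY4741 from overnight YPD culture, 1/500 final dilution, in Biolog PM22–PM25 chemical sensitivity plates (96 conditions). Compound tested at 12.5 and 50 µg/mL. Plates incubated 24 h at 37 °C in the Omnilog reader.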

Saccharomyces cerevisiae [19] = experiment: Antifungal activity against Saccharomyces cerevisiae BY4741 at 12.5 to 50 ug/ml after 24 hrs by Omnilog plate reader analysis in presence of sodium cyanide; format: functional, organism-based; in short: as §5
Saccharomyces cerevisiae [20] = experiment: Antifungal activity against Saccharomyces cerevisiae BY4741 at 12.5 to 50 ug/ml after 24 hrs by Omnilog plate reader analysis in presence of sodium thiosulfate; format: functional, organism-based; in short: as §5
Saccharomyces cerevisiae [21] = experiment: Antifungal activity against Saccharomyces cerevisiae BY4741 at 12.5 to 50 ug/ml after 24 hrs by Omnilog plate reader analysis in presence of chlortetracycline hydrochloride; format: functional, organism-based; in short: as §5
Saccharomyces cerevisiae [22] = experiment: Antifungal activity against Saccharomyces cerevisiae BY4741 at 12.5 to 50 ug/ml after 24 hrs by Omnilog plate reader analysis in presence of potassium chromate; format: functional, organism-based; in short: as §5
Saccharomyces cerevisiae [23] = experiment: Antifungal activity against Saccharomyces cerevisiae BY4741 at 12.5 to 50 ug/ml after 24 hrs by Omnilog plate reader analysis in presence of monothioglycerol; format: functional, organism-based; in short: as §5

CCNC(=O)CC1C(=O)OC(C)(C)CN1CC (stereo not drawn)
MFC99 (Candida albicans [1]): 50 µg/mL (≈ 206 µM)

CCN1CCOCC1CC(=O)Nc1ccc(C(C)C)cc1 (stereo not drawn)
MFC99 (Candida albicans [1]): >50 µg/mL

CC(C)c1ccc(NC(=O)CC2C(=O)OC(C)(C)CN2C2CCCC2)cc1 (stereo not drawn)
MFC99 (Candida albicans [1]): >25 µg/mL

CC(C)c1ccc(NC(=O)CC2C(=O)OC(C)(C)CN2CCF)cc1 (stereo not drawn)
MFC99 (Candida albicans [1]): >25 µg/mL

C[C@@H]1[C@H](O)[C@@H](C)/C=C/C=C/C=C/C=C/C=C/C=C/C=C/[C@H](O[C@@H]2O[C@H](C)[C@@H](O)[C@H](N)[C@@H]2O)C[C@@H]2O[C@](O)(C[C@@H](O)C[C@@H](O)[C@H](O)CC[C@@H](O)C[C@@H](O)CC(=O)O[C@H]1C)C[C@H](O)[C@H]2C(=O)O [AMPHOTERICIN B]
MFC99 (Candida albicans [1]): 1.6 µg/mL (≈ 1.73 µM)

CCN1C[C@@H](C)OC(=O)C1CC(=O)Nc1ccc(C(C)C)cc1 (stereo partly drawn)
MFC99 (Candida albicans [1]): 12.5 µg/mL (≈ 39.3 µM) | half-life [2]: 55 min

OC(Cn1cncn1)(Cn1cncn1)c1ccc(F)cc1F [FLUCONAZOLE]
MFC99 (Candida albicans [1]): >100 µg/mL | Activity (Candida albicans [3]): Active

CCN1C[C@H](c2ccccc2)OC(=O)C1CC(=O)Nc1ccc(C(C)C)cc1 (stereo partly drawn)
MFC99 (Candida albicans [1]): 12.5 µg/mL (≈ 32.9 µM) | half-life [2]: 49 min

CCN1CC(C)(C)OC(=O)C1CC(=O)NCC1CCCCC1 (stereo not drawn)
MFC99 (Candida albicans [1]): 25 µg/mL (≈ 80.5 µM)

CCN1CC(C)(C)OC(=O)C1CC(=O)NCc1cccs1 (stereo not drawn)
MFC99 (Candida albicans [1]): 25 µg/mL (≈ 80.5 µM)

CC(C)c1ccc(NC(=O)CC2C(=O)OC(C)(C)CN2C2CC2)cc1 (stereo not drawn)
MFC99 (Candida albicans [1]): >25 µg/mL

CCN1CCOC(=O)C1CC(=O)Nc1ccc(C(C)C)cc1 (stereo not drawn)
MFC99 (Candida albicans [1]): 12.5 µg/mL (≈ 41.1 µM) | MFC99 (Nakaseomyces glabratus): 12.5 µg/mL (≈ 41.1 µM) | MIC (Aspergillus fumigatus): 12.5 µg/mL (≈ 41.1 µM) | half-life [2]: 22 min | half-life [4]: 32 min

CCN1CC(C)(C)OC(=O)C1CC(=O)NCc1cccc(-c2ccccc2)c1 (stereo not drawn)
MFC99 (Candida albicans [1]): 12.5 µg/mL (≈ 32.9 µM) | MFC99 (Nakaseomyces glabratus): 12.5 µg/mL (≈ 32.9 µM) | MIC (Aspergillus fumigatus): ≤ 3.1 µg/mL | half-life [2]: > 240 min | MIC (Aspergillus flavus): 25 µg/mL (≈ 65.7 µM) | IC50 [5]: 3 µg/mL (≈ 7.88 µM) | IC50 (Trichophyton rubrum): 0.7 µg/mL (≈ 1.84 µM) | IC50 (Microsporum canis): 2.4 µg/mL (≈ 6.31 µM) | IC50 (Sporothrix schenckii): 2.7 µg/mL (≈ 7.1 µM) | CC50 at 72 h [6]: > 20 µg/mL | MFC (Candida albicans [7]): 12.5 µg/mL (≈ 32.9 µM) | solubility kinetic [8]: 50 µM (≈ 19 µg/mL) | Papp A→B [9]: 22 ×10⁻⁶ cm/s | Papp B→A [10]: 13 ×10⁻⁶ cm/s | fraction unbound [11]: 0.003 | half-life [12]: > 240 min | half-life [13]: 223 min | half-life [14]: 6 min | half-life [15]: 1 min | inhibition at 10 µM (hERG (KCNH2)): 25.5% | Activity (Candida albicans [3]): Active | Activity (Candida albicans [16]): Active | Activity (Candida albicans [17]): Active | Activity (Saccharomyces cerevisiae [18]): Active | Activity (Saccharomyces cerevisiae [19]): inactive | Activity (Saccharomyces cerevisiae [20]): inactive | Activity (Saccharomyces cerevisiae [21]): inactive | Activity (Saccharomyces cerevisiae [22]): inactive | Activity (Saccharomyces cerevisiae [23]): inactive

CCN1C[C@H](C)OC(=O)C1CC(=O)Nc1ccc(C(C)C)cc1 (stereo partly drawn)
MFC99 (Candida albicans [1]): 12.5 µg/mL (≈ 39.3 µM) | half-life [2]: 57 min

CCN1CC(C)(C)OC(=O)C1CC(=O)Nc1c(C)noc1C (stereo not drawn)
MFC99 (Candida albicans [1]): >50 µg/mL

CCCN1CC(C)(C)OC(=O)C1CC(=O)Nc1ccc(C(C)C)cc1 (stereo not drawn)
MFC99 (Candida albicans [1]): >25 µg/mL

CCN1CC(C)(C)OC(=O)C1CC(=O)Nc1ccnn1C (stereo not drawn)
MFC99 (Candida albicans [1]): >50 µg/mL

CCN1C(CC(=O)Nc2ccc(C(C)C)cc2)C(=O)OC(C)(C)C1(C)C (stereo not drawn)
MFC99 (Candida albicans [1]): >25 µg/mL

Clc1ccc(COC(Cn2ccnc2)c2ccc(Cl)cc2Cl)c(Cl)c1 (stereo not drawn) [MICONAZOLE]
IC50 (Microsporum canis): 0.02 µg/mL (≈ 0.0481 µM) | IC50 (Sporothrix schenckii): 0.12 µg/mL (≈ 0.288 µM)

CC(=O)N1CC(C)(C)OC(=O)C1CC(=O)Nc1ccc(C(C)C)cc1 (stereo not drawn)
MFC99 (Candida albicans [1]): >25 µg/mL

CC(C)c1ccc(NC(=O)CC2C(=O)OC(C)(C)CN2c2ccccc2)cc1 (stereo not drawn)
MFC99 (Candida albicans [1]): >50 µg/mL

CCN1CC(C)(C)OC(=O)C1CC(=O)Nc1ccncc1 (stereo not drawn)
MFC99 (Candida albicans [1]): >50 µg/mL

CCN1CC(C)(C)OC(=O)C1CC(=O)NCc1ccccc1 (stereo not drawn)
MFC99 (Candida albicans [1]): 12.5 µg/mL (≈ 41.1 µM)

CN(C/C=C/C#CC(C)(C)C)Cc1cccc2ccccc12 [TERBINAFINE]
IC50 [5]: 0.02 µg/mL (≈ 0.0686 µM) | IC50 (Trichophyton rubrum): 0.02 µg/mL (≈ 0.0686 µM)

CC(C)c1ccc(NC(=O)CC2C(=O)OC(C)(C)CN2S(C)(=O)=O)cc1 (stereo not drawn)
MFC99 (Candida albicans [1]): >25 µg/mL

CC(C)c1ccc(NC(=O)CC2C(=O)OC(C)(C)CN2Cc2ccccc2)cc1 (stereo not drawn)
MFC99 (Candida albicans [1]): >50 µg/mL

CCN1CC(C)(C)OC(=O)C1CC(=O)NCc1ccc(Cl)cc1 (stereo not drawn)
MFC99 (Candida albicans [1]): 12.5 µg/mL (≈ 36.9 µM) | MFC99 (Nakaseomyces glabratus): 12.5 µg/mL (≈ 36.9 µM) | MIC (Aspergillus fumigatus): 6.2 µg/mL (≈ 18.3 µM) | MIC (Aspergillus flavus): 25 µg/mL (≈ 73.8 µM) | IC50 [5]: 2.7 µg/mL (≈ 7.97 µM) | IC50 (Trichophyton rubrum): 2 µg/mL (≈ 5.9 µM) | IC50 (Microsporum canis): 2 µg/mL (≈ 5.9 µM) | IC50 (Sporothrix schenckii): 2.2 µg/mL (≈ 6.49 µM) | CC50 at 72 h [6]: > 20 µg/mL

Source: ChEMBL document CHEMBL3407422, “2-(2-oxo-morpholin-3-yl)-acetamide derivatives as broad-spectrum antifungal agents” (J Med Chem, 2015)
